Measurements from ChEMBL document CHEMBL5096209, “Structure-Activity Studies of 3,9-Diazaspiro[5.5]undecane-Based γ-Aminobutyric Acid Type A Receptor Antagonists with Immunomodulatory Effect” (J Med Chem, 2021).

Columns and labels:
[1] = tested on: GABAA receptor α4β2δ (human); test: Antagonist activity at recombinant human alpha4beta2delta GABAA receptor expressed in HEK293 Flp-In cells by FMP assay
[2] = target: T1, Gamma-aminobutyric acid receptor subunit alpha-5/beta-2/gamma-2 (Homo sapiens, UniProt P18507+P31644+P47870); test: Antagonist activity at human alpha5beta2gamma2 GABAA receptor expressed in HEK cells by FMP assay; format: cell-based
T1 sequence (P47870 whole entry): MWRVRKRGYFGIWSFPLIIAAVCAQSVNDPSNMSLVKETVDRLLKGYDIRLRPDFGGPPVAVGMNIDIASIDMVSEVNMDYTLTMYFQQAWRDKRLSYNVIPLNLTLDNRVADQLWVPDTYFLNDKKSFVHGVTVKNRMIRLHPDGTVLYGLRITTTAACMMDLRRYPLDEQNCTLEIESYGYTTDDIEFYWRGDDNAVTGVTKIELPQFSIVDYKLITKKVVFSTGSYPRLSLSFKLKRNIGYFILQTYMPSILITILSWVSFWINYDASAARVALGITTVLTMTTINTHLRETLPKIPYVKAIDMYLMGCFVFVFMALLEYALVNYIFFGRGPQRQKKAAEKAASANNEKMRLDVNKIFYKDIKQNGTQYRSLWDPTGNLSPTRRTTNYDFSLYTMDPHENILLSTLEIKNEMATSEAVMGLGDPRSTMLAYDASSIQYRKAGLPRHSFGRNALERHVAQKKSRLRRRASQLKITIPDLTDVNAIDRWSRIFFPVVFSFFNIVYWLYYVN
T1 sequence (P18507 whole entry): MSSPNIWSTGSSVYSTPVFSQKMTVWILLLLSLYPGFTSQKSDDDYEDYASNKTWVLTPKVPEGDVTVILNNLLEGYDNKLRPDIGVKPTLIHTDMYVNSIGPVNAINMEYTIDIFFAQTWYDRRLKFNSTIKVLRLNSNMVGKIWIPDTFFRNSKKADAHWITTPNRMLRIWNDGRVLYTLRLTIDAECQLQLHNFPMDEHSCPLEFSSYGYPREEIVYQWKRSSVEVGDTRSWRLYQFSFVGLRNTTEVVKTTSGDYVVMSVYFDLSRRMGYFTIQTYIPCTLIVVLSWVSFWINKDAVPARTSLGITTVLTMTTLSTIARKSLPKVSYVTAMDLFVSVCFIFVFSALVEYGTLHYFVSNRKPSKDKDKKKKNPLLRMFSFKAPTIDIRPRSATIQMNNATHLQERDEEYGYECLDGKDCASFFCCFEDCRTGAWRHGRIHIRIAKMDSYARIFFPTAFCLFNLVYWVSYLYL
T1 sequence (P31644 whole entry): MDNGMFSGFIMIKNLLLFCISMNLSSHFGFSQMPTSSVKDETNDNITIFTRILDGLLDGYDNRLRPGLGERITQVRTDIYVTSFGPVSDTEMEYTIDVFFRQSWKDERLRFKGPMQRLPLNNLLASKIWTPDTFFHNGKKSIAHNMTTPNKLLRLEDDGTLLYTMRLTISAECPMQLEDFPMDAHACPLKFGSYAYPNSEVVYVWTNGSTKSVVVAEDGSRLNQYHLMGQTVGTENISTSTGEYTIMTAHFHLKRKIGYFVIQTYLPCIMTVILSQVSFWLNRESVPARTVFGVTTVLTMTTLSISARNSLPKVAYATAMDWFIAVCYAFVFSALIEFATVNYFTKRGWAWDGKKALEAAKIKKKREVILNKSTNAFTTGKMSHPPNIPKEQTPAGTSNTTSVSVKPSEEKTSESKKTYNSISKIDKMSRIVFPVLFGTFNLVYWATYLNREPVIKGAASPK
In short: (§1)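 Human αβγ2 receptors in HEK293 cells: α1β2γ2 stably expressed, other αβγ2 subtypes transiently transfected into HEK293 Flp-In background cells (α:β:γ 1:1:2). FLIPR membrane potential assay with ΔRFU baseline to peak/plateau and GABA EC80 as agonist. IC50 from a four-parameter fit, at least three independent experiments.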

[3] = target: GABA-A receptor; anion channel; test: Displacement of [3H]-muscimol from rat brain cortex GABAA receptor assessed as inhibition constant incubated for 1 hr by top-counter microplate scintillation counter method; format: cell membranes, Membrane
[4] = target: GABA-A receptor; anion channel; test: Displacement of [3H]-muscimol from rat cortical synaptic membrane GABAA receptor assessed as inhibition constant by microscint-scintillation method; format: cell membranes, Cortex
In short: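 Rat cortical synaptic membranes, washed repeatedly in 50 mM Tris-HCl pH 7.4, 70–80 μg protein. Incubated at 0 °C with 5 nM [3H]-muscimol (final) and a range of test concentrations, then filtered and counted by scintillation. Nonspecific binding defined with 1.0 mM GABA. IC50 converted to Ki by Cheng–Prusoff, triplicate, three independent experiments.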

[5] = target: T2, GABA A receptor alpha-3/beta-2/gamma-2 (Homo sapiens, UniProt P18507+P34903+P47870); test: Antagonist activity at human alpha3beta2gamma2 GABAA receptor expressed in HEK293 cells by FMP assay; format: cell-based
T2 sequence (P47870 whole entry): T1 sequence (P47870 whole entry)
T2 sequence (P18507 whole entry): T1 sequence (P18507 whole entry)
T2 sequence (P34903 whole entry): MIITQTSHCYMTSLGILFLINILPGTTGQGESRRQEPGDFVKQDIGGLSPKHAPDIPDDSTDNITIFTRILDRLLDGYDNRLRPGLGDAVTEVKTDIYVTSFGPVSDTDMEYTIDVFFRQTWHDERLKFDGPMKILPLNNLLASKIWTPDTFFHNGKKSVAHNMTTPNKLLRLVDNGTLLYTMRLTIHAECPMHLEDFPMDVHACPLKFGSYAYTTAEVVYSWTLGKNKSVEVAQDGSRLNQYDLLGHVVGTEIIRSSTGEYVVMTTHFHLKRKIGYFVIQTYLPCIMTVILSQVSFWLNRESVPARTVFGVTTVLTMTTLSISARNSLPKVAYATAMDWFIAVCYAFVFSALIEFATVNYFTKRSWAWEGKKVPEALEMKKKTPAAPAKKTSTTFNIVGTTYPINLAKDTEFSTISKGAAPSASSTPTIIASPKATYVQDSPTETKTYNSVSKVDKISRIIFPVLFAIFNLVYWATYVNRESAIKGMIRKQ
In short: as §1

[6] = Homo sapiens, Flp-In-293, read-out: pIC50 (converted)

IC50 [1, 6] [nM]	IC50 ([1]; flp-in-293) [nM]	IC50 [2] [nM]	IC50 ([2]; read-out: pIC50 (converted)) [nM]	Ki [3] [nM]	Ki [4] [nM]	IC50 [5] [nM]	IC50 ([5]; read-out: pIC50 (converted)) [nM]	SMILES
67.6	68	51	51.3	20				O=C(Nc1cccc(C(=O)N2CCC3(CCNCC3)CC2)c1)c1cccs1
					180	560	501	Cc1cccc(C(=O)N2CCC3(CCNCC3)CC2)c1
363	360	590	589	560				CC(=O)Nc1cccc(C(=O)N2CCC3(CCNCC3)CC2)c1
					520	3570	3240	Cc1ccc(C(=O)N2CCC3(CCNCC3)CC2)cc1
